According to ChEMBL document CHEMBL1944602, “Synthesis and biological characterisation of sirtuin inhibitors based on the tenovins” (Bioorg Med Chem, 2012):
Activity calls are given as the source filed them. No cut-off for these calls is given here.

Legend:
[1] = target: T1, NAD-dependent protein deacetylase sirtuin-1 (Homo sapiens) (UniProt Q96EB6); assay: Inhibition of SirT1 assessed as increase in p53 expression in human MCF7 cells at 5 uM after 6 hrs by Western blotting; assay type: cell-based
T1 sequence (whole entry): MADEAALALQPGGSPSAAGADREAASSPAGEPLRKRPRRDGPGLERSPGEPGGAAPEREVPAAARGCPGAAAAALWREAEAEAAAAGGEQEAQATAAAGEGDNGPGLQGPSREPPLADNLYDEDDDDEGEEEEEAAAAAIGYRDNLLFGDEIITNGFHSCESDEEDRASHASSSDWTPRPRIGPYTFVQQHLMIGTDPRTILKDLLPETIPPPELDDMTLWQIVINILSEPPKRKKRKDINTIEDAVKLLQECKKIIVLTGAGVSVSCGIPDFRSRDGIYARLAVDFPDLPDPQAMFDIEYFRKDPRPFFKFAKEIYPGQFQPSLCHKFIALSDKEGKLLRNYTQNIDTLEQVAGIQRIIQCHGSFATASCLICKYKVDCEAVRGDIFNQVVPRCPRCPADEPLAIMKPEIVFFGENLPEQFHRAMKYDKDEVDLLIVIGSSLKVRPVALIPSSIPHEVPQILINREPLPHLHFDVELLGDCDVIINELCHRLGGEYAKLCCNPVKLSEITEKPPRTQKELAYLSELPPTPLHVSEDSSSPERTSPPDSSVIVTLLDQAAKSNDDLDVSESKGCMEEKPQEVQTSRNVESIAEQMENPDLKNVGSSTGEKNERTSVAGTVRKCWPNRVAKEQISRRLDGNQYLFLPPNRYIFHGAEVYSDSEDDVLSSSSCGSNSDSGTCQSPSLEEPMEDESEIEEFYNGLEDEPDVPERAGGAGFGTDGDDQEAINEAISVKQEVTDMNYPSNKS
Method in brief: (§1)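 MCF-7 cells grown in DMEM with 10% FCS and gentamycin, seeded at 2 × 10⁵ per well on collagen-coated plates and incubated 42 h at 37 °C in 5% CO2. Compound in DMSO was added for 6 h. Lysis in LDS buffer, protein equalised by BCA, 4–12% bis-tris SDS-PAGE, PVDF blot. Total p53 detected with DO.1, PCNA as loading control, ECL detection. Scored semi-quantitatively against untreated level.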

[2] = target: T2, NAD-dependent protein deacetylase sirtuin-2 (Homo sapiens, UniProt Q8IXJ6); assay: Inhibition of recombinant human SitT2 by Fluor de Lys fluorescence assay
T2 sequence (Q8IXJ6 whole entry): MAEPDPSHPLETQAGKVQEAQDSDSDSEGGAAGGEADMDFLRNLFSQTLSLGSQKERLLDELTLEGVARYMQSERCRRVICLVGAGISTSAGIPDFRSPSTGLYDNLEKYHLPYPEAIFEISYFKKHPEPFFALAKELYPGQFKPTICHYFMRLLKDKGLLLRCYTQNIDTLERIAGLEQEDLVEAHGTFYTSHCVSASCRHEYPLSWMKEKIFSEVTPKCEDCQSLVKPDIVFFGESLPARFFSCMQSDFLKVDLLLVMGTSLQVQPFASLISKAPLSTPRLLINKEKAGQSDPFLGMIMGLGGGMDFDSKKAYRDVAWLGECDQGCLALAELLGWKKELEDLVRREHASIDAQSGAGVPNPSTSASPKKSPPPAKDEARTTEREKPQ

[3] = Solubility of the compound in water by UV spectrophotometry; assay type: physicochemical
Method in brief: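 Extinction coefficient from absorbance at 273 nm of a 7-point 2-fold dilution series in acetonitrile; DMSO used first where needed. Coefficient taken from the slope of absorbance against molar concentration. Used to find the actual concentration of a nominal 100 µM aqueous solution made from 40 mM DMSO stock.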

[4] = target: T1, NAD-dependent protein deacetylase sirtuin-1 (Homo sapiens); assay: Inhibition of recombinant human SitT1 at 60 uM by Fluor de Lys fluorescence assay
Method in brief: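 Human recombinant SirT1 deacetylation measured with the Fluor de Lys fluorescence kit at a fixed 60 µM inhibitor. Tested on two separate occasions; percent inhibition reported as a mean weighted to the standard error.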

[5] = target: T3, NAD-dependent protein deacetylase sirtuin-1 (Homo sapiens, UniProt Q96EB6); assay: Inhibition of recombinant human SitT1 by Fluor de Lys fluorescence assay
T3 sequence (Q96EB6 whole entry): T1 sequence (whole entry)

[6] = target: T1, NAD-dependent protein deacetylase sirtuin-1 (Homo sapiens); assay: Inhibition of SirT1 assessed as increase in p53 expression in human MCF7 cells at 2 uM after 6 hrs by Western blotting; assay type: cell-based; method in brief: as §1
[7] = target: T1, NAD-dependent protein deacetylase sirtuin-1 (Homo sapiens); assay: Inhibition of SirT1 assessed as increase in p53 expression in human MCF7 cells at 10 uM after 6 hrs by Western blotting; assay type: cell-based; method in brief: as §1
[8] = target: T1, NAD-dependent protein deacetylase sirtuin-1 (Homo sapiens); assay: Inhibition of SirT1 in human ARN8 cells assessed as p53 activation at 5 uM by beta-galactosidase reporter gene assay; assay type: cell-based
Method in brief: (§2)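 p53-dependent transcription measured with a beta-galactosidase reporter in ARN8 cells, run in triplicate. Read-out is the ratio of signal in treated cells to DMSO-control cells, given to 2 significant figures; a positive or negative activity call is also recorded.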

[9] = Cytotoxicity against human H1299 cells at 30 uM; assay type: cell-based; details: nci-h1299, 30 µM
[10] = target: T1, NAD-dependent protein deacetylase sirtuin-1 (Homo sapiens); assay: Inhibition of SirT1 in human ARN8 cells assessed as p53 activation at 10 uM by beta-galactosidase reporter gene assay; assay type: cell-based; method in brief: as §2
[11] = Drug metabolism in human H1299 cells after 16 hrs by mass spectrophotometry; assay type: ADME, cell-based; details: nci-h1299, 16 h
[12] = target: T1, NAD-dependent protein deacetylase sirtuin-1 (Homo sapiens); assay: Inhibition of SirT1 in human ARN8 cells assessed as p53 activation at 10 uM by beta-galactosidase reporter gene assay relative to control; assay type: cell-based; method in brief: as §2
[13] = target: T1, NAD-dependent protein deacetylase sirtuin-1 (Homo sapiens); assay: Inhibition of SirT1 in human ARN8 cells assessed as p53 activation at 20 uM by beta-galactosidase reporter gene assay relative to control; assay type: cell-based; method in brief: as §2
[14] = Cytotoxicity against human H1299 cells at 20 uM; assay type: cell-based; details: nci-h1299, 20 µM
[15] = Cytotoxicity against human ARN8 cells at 20 uM; assay type: cell-based; details: arn8, 20 µM
[16] = target: T1, NAD-dependent protein deacetylase sirtuin-1 (Homo sapiens); assay: Inhibition of SirT1 in human ARN8 cells assessed as p53 activation at 5 uM by beta-galactosidase reporter gene assay relative to control; assay type: cell-based; method in brief: as §2

Structure (SMILES) | inhibition [1] | IC50 [2] | solubility [3] | inhibition [4] | IC50 [5] | inhibition [6] | inhibition [7] | inhibition [8] | Activity [9] | inhibition [10] | Drug metabolism [11] | fold change (FC) [12] | fold change (FC) [13] | Activity [14] | Activity [15] | fold change (FC) [16]
CN(C)CCOCCOCCOCCOCCOCC(=O)Nc1ccc(NC(=S)NC(=O)c2ccc(C(C)(C)C)cc2)cc1.Cl | inactive | > 90 µM | > 1.34 µg/mL | 29.6% | > 60 µM | inactive | inactive |  |  |  |  |  |  |  |  | 
CN(C)CCCCC(=O)Nc1ccc(NC(=S)NC(=O)c2ccc(C(C)(C)C)cc2)cc1.Cl | Active |  | 0.74 µg/mL | 73.9% |  | Active | Active | Active | Toxic | Active | Active |  |  |  |  | 
CCCCc1ccc(C(=O)NC(=S)Nc2ccc(NC(=O)CCCCN(C)C)cc2)cc1.Cl |  | 8.6 µM |  | 56.3% | 46.3 µM |  |  | inactive | Toxic | inactive |  | 0.93 | 0.28 | Toxic | Toxic | 0.91
CN(C)CCCC(=O)Nc1ccc(NC(=S)NC(=O)c2ccc(C(C)(C)C)cc2)cc1.Cl | Active | 12.8 µM | 0.57 µg/mL | 85.2% | 35.8 µM | inactive | Active |  |  |  |  |  |  |  |  | 
